Experimental data: ChEMBL document CHEMBL1153857, “1,4-Diazepanes derived from (S)-serine--homopiperazines with improved sigma(1) (sigma) receptor affinity and selectivity” (Eur J Med Chem, 2009)

Columns and labels:
[1] = Displacement of radioligand from phencyclidine binding site of NMDA receptor
Summary of the method: (§1)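 Competition binding, first screened at two test concentrations. Exact Ki determined only when binding inhibition at the higher concentration was considerable.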

Mu-type opioid receptor = Mu-type opioid receptor (Homo sapiens, UniProt P35372); test: Displacement of radioligand from mu opioid receptor; summary of the method: as §1
Sequence of Mu-type opioid receptor (P35372 whole entry): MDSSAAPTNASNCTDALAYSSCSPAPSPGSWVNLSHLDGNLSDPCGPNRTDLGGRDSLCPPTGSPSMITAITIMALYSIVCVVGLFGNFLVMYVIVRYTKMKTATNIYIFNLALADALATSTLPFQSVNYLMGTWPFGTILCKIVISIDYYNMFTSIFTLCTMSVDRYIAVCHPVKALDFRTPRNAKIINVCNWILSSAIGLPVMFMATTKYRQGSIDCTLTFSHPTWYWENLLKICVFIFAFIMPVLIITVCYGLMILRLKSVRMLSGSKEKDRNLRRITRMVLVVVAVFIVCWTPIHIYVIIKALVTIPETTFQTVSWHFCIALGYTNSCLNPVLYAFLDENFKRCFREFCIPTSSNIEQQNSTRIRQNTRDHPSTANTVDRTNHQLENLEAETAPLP

[2] = Selectivity for sigma 1 receptor in guinea pig brain membrane over sigma 2 receptor in rat liver membrane; type: cell membranes
[3] = Displacement of [3H]ditolylguanidine from sigma 2 receptor in rat liver membrane by liquid scintillation analyzer; type: cell membranes
Summary of the method: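 Rat liver membranes (about […] protein) incubated with 3 nM [3H]-ditolylguanidine plus 100 nM (+)-pentazocine to mask sigma1 sites, with at least 6 test concentrations, in 50 mM Tris-HCl pH 8.0, 120 min at 25 °C. Stopped with ice-cold 10 mM Tris pH 8.0, filtered on PEI-soaked GF/B, washed three times, scintillation counted. […] Triplicates; Ki reported.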

[4] = biological target: Sigma non-opioid intracellular receptor 1 (Cavia porcellus, UniProt Q60492); test: Displacement of [3H](+)-pentazocine from sigma 1 receptor in guinea pig brain membrane by liquid scintillation analyzer; type: cell membranes
Sequence of Sigma non-opioid intracellular receptor 1 (Q60492 whole entry): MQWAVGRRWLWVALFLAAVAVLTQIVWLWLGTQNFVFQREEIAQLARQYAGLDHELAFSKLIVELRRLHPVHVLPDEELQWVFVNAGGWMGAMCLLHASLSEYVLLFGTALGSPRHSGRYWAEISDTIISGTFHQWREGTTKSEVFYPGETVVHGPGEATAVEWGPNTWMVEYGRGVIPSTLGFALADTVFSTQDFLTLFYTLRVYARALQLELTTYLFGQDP
Summary of the method: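 Guinea pig brain membranes (about […] protein) incubated with 3 nM [3H]-pentazocine and at least 6 test concentrations in 50 mM Tris-HCl pH 7.4, 120 min at 37 °C. Filtration through PEI-presoaked GF/B filters, four cold-buffer washes, scintillation counting. Non-specific binding with excess haloperidol. Triplicates; IC50 by non-linear regression, Ki reported.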

[5] = biological target: Kappa-type opioid receptor (Homo sapiens, UniProt P41145); test: Displacement of [3H]U-69593 from kappa opioid receptor; summary of the method: as §1
Sequence of Kappa-type opioid receptor (P41145 whole entry): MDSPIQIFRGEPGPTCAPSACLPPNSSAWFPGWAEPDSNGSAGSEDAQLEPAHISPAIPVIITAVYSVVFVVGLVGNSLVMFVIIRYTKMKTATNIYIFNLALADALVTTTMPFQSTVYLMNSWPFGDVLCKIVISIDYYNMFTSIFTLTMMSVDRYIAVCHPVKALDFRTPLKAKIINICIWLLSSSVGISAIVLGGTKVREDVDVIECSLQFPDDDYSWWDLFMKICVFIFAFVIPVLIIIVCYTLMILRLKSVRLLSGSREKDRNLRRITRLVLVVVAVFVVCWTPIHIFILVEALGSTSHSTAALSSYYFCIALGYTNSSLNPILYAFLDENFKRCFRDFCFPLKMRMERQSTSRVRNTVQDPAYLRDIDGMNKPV

| IC50 [1] | IC50 (Mu-type opioid receptor) | Ratio Ki [2] | Ki [3] | Ki [4] | IC50 [5] | SMILES |
| --- | --- | --- | --- | --- | --- | --- |
| > 10 µM | > 10 µM | 53 | 0.374 µM | 0.0074 µM | > 10 µM | OC[C@H]1CN(Cc2ccccc2)CCCN1Cc1ccccc1 |
| > 10 µM | > 10 µM | 28 | 9.01 µM | 0.32 µM | > 10 µM | COC(CN1CCCN(Cc2ccccc2)[C@@H](CO)C1)OC |
|  |  |  | > 10 µM | > 10 µM |  | COC(CN1CCN(Cc2ccccc2)[C@@H](CO)C1)OC |

| SMILES | IC50 [1] | IC50 (Mu-type opioid receptor) | Ratio Ki [2] | Ki [3] | Ki [4] | IC50 [5] |
| --- | --- | --- | --- | --- | --- | --- |
| OC[C@H]1CN(Cc2ccccc2)CCN1Cc1ccccc1 |  |  | 5 | 0.177 µM | 0.038 µM |  |
